Measured values as given in ChEMBL document CHEMBL1140884, “Oligodeoxyribonucleotide-based antagonists for Toll-like receptors 7 and 9” (2009).
Activity calls are given as the source filed them. The rule behind the calls is not given here.

Experiments:
[1] = test system: Mus musculus; test: Inhibition of 5'-UGCUGUUCUG-X-GUCUUGUCGU-5'-induced IL12 production in C57BL/6 mouse treated 72 hrs before induction at 10 mg/kg, sc; type: functional; conditions: C57BL/6, sc, route subcutaneous
How it was run: (§1)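 Female C57BL/6 mice, 6-8 weeks, n = 3, given antagonist 10 mg/kg sc in the right flank. After 72 h, agonist given sc in the left flank: TLR7/8 RNA agonist at 50 mg/kg or TLR9 agonist at 0.25 mg/kg. Serum collected 2 h after agonist by retro-orbital bleeding; cytokines/chemokines by mouse 20-plex Luminex bead assay.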

[2] = test system: Mus musculus; test: Inhibition of 5'-TCTGACRTTCT-X-TCTTRCAGTCT-3'-induced MIG production in C57BL/6 mouse treated 72 hrs before induction at 10 mg/kg, sc; type: functional; conditions: C57BL/6, sc, route subcutaneous
How it was run: (§2)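 Female C57BL/6 mice (n=3) received antagonist 10 mg/kg sc in the right flank. After 72 h, TLR9 agonist 0.25 mg/kg sc was given in the left flank. Serum was taken 2 h after agonist and cytokines/chemokines were measured by Luminex multiplex assay. Representative of at least three experiments.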

[3] = molecular target: T1, Toll-like receptor 9 (Mus musculus) (UniProt Q9EQU3); test: Antagonist activity at TLR9 in mouse J774 cells assessed as inhibition of 5'-TCTGACRTTCT-X-TCTTRCAGTCT-3'-induced NF-kappaB activation pretreated for 1 hr; type: functional, cell-based
T1 sequence (whole entry): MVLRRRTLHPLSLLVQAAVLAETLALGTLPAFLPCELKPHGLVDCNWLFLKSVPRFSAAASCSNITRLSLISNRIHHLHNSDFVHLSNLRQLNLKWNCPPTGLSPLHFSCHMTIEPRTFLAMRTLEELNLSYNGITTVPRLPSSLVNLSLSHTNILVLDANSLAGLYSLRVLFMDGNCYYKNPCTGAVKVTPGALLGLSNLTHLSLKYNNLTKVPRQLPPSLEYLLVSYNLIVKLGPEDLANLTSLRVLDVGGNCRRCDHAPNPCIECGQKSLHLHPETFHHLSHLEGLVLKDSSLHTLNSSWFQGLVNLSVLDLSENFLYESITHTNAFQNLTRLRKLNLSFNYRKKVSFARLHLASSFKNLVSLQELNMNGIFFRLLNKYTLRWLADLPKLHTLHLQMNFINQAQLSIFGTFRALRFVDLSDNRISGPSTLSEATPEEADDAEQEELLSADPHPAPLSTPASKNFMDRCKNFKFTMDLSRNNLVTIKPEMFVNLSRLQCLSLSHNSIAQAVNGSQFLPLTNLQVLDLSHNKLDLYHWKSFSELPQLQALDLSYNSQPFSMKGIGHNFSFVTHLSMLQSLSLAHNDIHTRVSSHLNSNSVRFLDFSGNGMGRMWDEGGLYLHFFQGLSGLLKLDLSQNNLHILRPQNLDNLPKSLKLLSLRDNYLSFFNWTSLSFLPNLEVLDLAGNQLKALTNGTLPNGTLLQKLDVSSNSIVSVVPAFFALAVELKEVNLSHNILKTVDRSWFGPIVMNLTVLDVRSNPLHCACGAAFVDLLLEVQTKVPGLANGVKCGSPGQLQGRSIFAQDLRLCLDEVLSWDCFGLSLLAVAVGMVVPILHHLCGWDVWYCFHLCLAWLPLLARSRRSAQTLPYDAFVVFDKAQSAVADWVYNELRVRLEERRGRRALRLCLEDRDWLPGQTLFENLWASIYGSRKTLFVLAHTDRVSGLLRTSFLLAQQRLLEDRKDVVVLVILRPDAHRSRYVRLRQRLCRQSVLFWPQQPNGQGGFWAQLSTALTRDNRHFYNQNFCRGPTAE
How it was run: (§3)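 J774 cells at 5×10^6 cells/well were preincubated with antagonist for 1 h. Agonist was then added: TLR9 agonist 1 µg/mL, an RNA-based TLR7/8 agonist, or LPS 100 ng/mL. Antagonist was used at 5–40 µg/mL or at the indicated agonist ratios. Nuclear extracts were taken 1 h after agonist and analysed by EMSA.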

[4] = molecular target: T1, Toll-like receptor 9 (Mus musculus); test: Antagonist activity at TLR9 in mouse J774 cells assessed as inhibition of 5'-TCTGACRTTCT-X-TCTTRCAGTCT-3'-induced NF-kappaB activation; type: functional, cell-based; how it was run: as §3
[5] = test system: Mus musculus; test: Inhibition of 5'-TCTGACRTTCT-X-TCTTRCAGTCT-3'-induced IL12 production in C57BL/6 mouse at 10 mg/kg, sc; type: functional, organism-based; design: dose 10 mg/kg
How it was run: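 C57BL/6 mice received antagonist or control 10 mg/kg sc, either with TLR9 agonist 0.25 mg/kg sc or up to 48 h before it. Serum IL-12 was measured 2 h after agonist. Two or three independent experiments; mean ± SEM, Student's t test versus PBS.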

[6] = test system: Mus musculus; test: Inhibition of 5'-UGCUGUUCUG-X-GUCUUGUCGU-5'-induced IP10 production in C57BL/6 mouse treated 72 hrs before induction at 10 mg/kg, sc; type: functional; conditions: C57BL/6, sc, route subcutaneous; how it was run: as §1
[7] = test system: Mus musculus; test: Inhibition of 5'-UGCUGUUCUG-X-GUCUUGUCGU-5'-induced MCP1 production in C57BL/6 mouse treated 72 hrs before induction at 10 mg/kg, sc; type: functional; conditions: C57BL/6, sc, route subcutaneous; how it was run: as §1
[8] = test system: Mus musculus; test: Inhibition of 5'-UGCUGUUCUG-X-GUCUUGUCGU-5'-induced IL10 production in C57BL/6 mouse treated 72 hrs before induction at 10 mg/kg, sc; type: functional; conditions: C57BL/6, sc, route subcutaneous; how it was run: as §1
[9] = test system: Mus musculus; test: Inhibition of 5'-TCTGACRTTCT-X-TCTTRCAGTCT-3'-induced IP10 production in C57BL/6 mouse treated 72 hrs before induction at 10 mg/kg, sc; type: functional; conditions: C57BL/6, sc, route subcutaneous; how it was run: as §2
[10] = test system: B; test: Inhibition of 5'-TCTGTCRTTCT-X-TCTTRCTGTCT-5'-induced IL6 secretion in MRL/lpr mouse splenic B cells after 24 hrs by ELISA; type: functional, cell-based
How it was run: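 Splenic B cells from MRL/lpr mice, purified by B-cell isolation kit (>95% B220+), cultured at 5×10^5 cells/200 μL in RPMI-1640 with 10% FBS and penicillin/streptomycin; stimulated with 1 μg/mL TLR9 agonist with or without antagonist at 0.3, 1 or 3 μg/mL, or antagonist 3 μg/mL alone. Supernatants taken at 24 h; IL-6 by sandwich ELISA.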

[11] = molecular target: T1, Toll-like receptor 9 (Mus musculus); test: Antagonist activity at TLR9 in mouse J774 cells assessed as inhibition of LPS-induced NF-kappaB activation treated 1 hr before LPS induction; type: functional, cell-based; how it was run: as §3
[12] = test system: Mus musculus; test: Inhibition of 5'-TCTGACRTTCT-X-TCTTRCAGTCT-3'-induced KC production in C57BL/6 mouse treated 72 hrs before induction at 10 mg/kg, sc; type: functional; conditions: C57BL/6, sc, route subcutaneous; how it was run: as §2
[13] = molecular target: T1, Toll-like receptor 9 (Mus musculus); test: Agonist activity at TLR9 in mouse J774 cells assessed as of NF-kappaB activation; type: functional, cell-based
How it was run: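 Murine J774 macrophages grown in DMEM with 10% FBS and plated at 5×10^6 cells/well. Nuclear extracts taken 1 h after agonist addition. NF-κB detected by EMSA on native polyacrylamide gels with autoradiography.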

- Activity [3]: Dose-dependent effect
- Activity [4]: Active
- Activity [11]: inactive
- Activity [13]: inactive
Compound: CO[C@@H]1[C@H](OP(=O)(S)OC[C@H]2O[C@@H](n3ccc(N)nc3=O)C[C@@H]2OP(=O)(S)OC[C@H]2O[C@@H](n3ccc4c(=O)[nH]c(N)nc43)C[C@@H]2OP(=O)(S)OC[C@H]2O[C@@H](n3cc(C)c(=O)[nH]c3=O)C[C@@H]2OP(=O)(S)OC[C@H]2O[C@@H](n3cc(C)c(=O)[nH]c3=O)C[C@@H]2OP(=O)(S)OC[C@H]2O[C@@H](n3ccc(N)nc3=O)C[C@@H]2OP(=O)(S)OC[C@H]2O[C@@H](n3cc(C)c(=O)[nH]c3=O)C[C@@H]2OP(=O)(S)OC[C@H]2O[C@@H](n3ccc(N)nc3=O)C[C@@H]2OP(=O)(S)OC[C@H]2O[C@@H](n3cc(C)c(=O)[nH]c3=O)C[C@@H]2OP(=O)(S)OC[C@H]2O[C@@H](n3cnc4c(=O)[nH]c(N)nc43)C[C@@H]2OP(=O)(S)OC[C@H]2O[C@@H](n3cc(C)c(=O)[nH]c3=O)C[C@@H]2O)[C@@H](COP(=O)(S)O[C@H]2[C@@H](OC)[C@H](n3cnc4c(=O)[nH]c(N)nc43)O[C@@H]2COP(=O)(S)O[C@H]2C[C@H](n3cc(C)c(=O)[nH]c3=O)O[C@@H]2COP(=O)(S)O[C@H]2C[C@H](n3ccc(N)nc3=O)O[C@@H]2COP(=O)(S)O[C@H]2C[C@H](n3cc(C)c(=O)[nH]c3=O)O[C@@H]2COP(=O)(S)O[C@H]2C[C@H](n3cnc4c(N)ncnc43)O[C@@H]2COP(=O)(S)O[C@H]2C[C@H](n3cc(C)c(=O)[nH]c3=O)O[C@@H]2COP(=O)(S)O[C@@H]2C[C@@H](n3ccc(N)nc3=O)O[C@H]2CO)O[C@H]1n1cnc2c(N)ncnc21 (stereo partly drawn)
- inhibition in vivo at 10 mg/kg [1]: ≥ 50%
- inhibition in vivo at 10 mg/kg [2]: ≥ 50%
- Activity [5]: Active
- inhibition in vivo at 10 mg/kg [6]: ≥ 50%
- inhibition in vivo at 10 mg/kg [7]: ≥ 50%
- inhibition in vivo at 10 mg/kg [8]: ≥ 50%
- inhibition in vivo at 10 mg/kg [9]: ≥ 50%
- Activity [10]: Dose-dependent effect
- inhibition in vivo at 10 mg/kg [12]: ≥ 50%
